From PubChem
KCNQ1 inh: human KCNQ1 channel inhibition. P51787. CHO-K1 KCNQ1, FluxOR thallium flux fluorescence; hits give high values. B-score at 10 µM. 310,000 compounds, 1.3% hits. AID 2642;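 active means compounds whose thallium flux B-score, printed positive for inhibition, exceeds three library SD while starting fluorescence stays within three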;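 further: channel opened by potassium depolarization with thallium stimulus after 20 min compound exposure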
KCNK3 block: human KCNK3 channel inhibition, primary screen. 340,000 compounds, 0.84% hits. B-score at 10 µM. CHO-KCNK3 thallium flux, FluxOR fluorescence; hits give low values;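 active means B-score under library mean minus 4 SD, starting fluorescence ratio at most library mean plus 5 SD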;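 further: more negative B-score means stronger inhibition of thallium flux through KCNK3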
KCNK9 block: human KCNK9 channel inhibition; Q9NPC2; HEK293 KCNK9, FluxOR thallium flux fluorescence; hits give low values; B-score at 10 µM; 310,000 compounds, 1.2% hits; AID 488922;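 active means ratio B-score over 3 SD below the library mean, with starting fluorescence within 5 SD of its mean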;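 further: negative B-score means less thallium flux so channel inhibition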
Kir21 inh: blocks the mouse Kir2.1 inward-rectifier potassium channel | HEK293-Kir2.1, FluxOR thallium flux fluorescence; hits give low values | B-score at 10 µM | 310,000 compounds, 0.85% hits | AID 1672;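 active means fluorescence ratio B-score at or below minus 3 SD of library scores, with starting-brightness B-score within 2 SD, cut at about -4.2 in these data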;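 further: channel flux triggered by added potassium and thallium sulfate stimulus; B-score of peak minus minimum fluorescence over baseline after thallium stimulus; more negative B-score means stronger Kir2.1 block with less thallium influx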
hERG rescue: shields human hERG channel from block by proarrhythmic agents; CHO-hERG, FluxOR thallium flux, dofetilide IC70 present; activation (rescue from dofetilide block), less the hit threshold, % at 10 µM; 310,000 compounds, 0.51% hits; AID 1511;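 active means activation above the mean of controls blocked by dofetilide plus 5 SD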;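 further: thallium influx through hERG after potassium depolarization seen as dye fluorescence rise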
Target sequence (Q12809 whole entry, looked up): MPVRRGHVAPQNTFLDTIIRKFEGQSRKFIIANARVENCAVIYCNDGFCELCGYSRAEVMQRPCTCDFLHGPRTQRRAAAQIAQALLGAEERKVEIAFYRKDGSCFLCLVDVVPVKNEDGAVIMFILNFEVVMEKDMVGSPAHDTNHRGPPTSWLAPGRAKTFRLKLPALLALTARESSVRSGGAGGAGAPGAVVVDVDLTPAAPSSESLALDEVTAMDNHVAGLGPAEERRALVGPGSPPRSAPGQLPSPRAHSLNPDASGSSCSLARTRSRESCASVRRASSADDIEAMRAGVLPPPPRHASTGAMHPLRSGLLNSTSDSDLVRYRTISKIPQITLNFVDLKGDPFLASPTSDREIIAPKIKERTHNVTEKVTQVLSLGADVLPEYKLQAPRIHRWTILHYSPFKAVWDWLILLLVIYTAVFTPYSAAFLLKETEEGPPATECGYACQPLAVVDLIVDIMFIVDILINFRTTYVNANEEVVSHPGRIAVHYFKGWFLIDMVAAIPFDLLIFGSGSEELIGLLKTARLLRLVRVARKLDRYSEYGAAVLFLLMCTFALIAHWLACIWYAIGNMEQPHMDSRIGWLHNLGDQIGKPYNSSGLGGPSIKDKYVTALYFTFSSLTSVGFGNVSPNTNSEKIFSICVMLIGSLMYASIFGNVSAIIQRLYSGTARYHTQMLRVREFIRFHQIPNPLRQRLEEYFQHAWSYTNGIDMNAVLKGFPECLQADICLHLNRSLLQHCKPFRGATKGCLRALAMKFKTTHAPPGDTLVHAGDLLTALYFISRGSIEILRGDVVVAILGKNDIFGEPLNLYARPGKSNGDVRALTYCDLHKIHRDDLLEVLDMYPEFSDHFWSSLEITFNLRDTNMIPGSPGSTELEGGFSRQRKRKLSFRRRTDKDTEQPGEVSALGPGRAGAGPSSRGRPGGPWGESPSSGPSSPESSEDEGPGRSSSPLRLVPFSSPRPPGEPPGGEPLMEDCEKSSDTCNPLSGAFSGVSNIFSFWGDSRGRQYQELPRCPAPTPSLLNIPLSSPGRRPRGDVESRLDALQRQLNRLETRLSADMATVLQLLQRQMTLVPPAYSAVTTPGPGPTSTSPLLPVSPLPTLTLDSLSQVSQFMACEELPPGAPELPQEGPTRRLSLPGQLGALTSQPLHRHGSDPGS
KCNQ1 act: human KCNQ1 channel potentiation or activation; CHO-K1 KCNQ1, thallium flux FluxOR fluorescence; hits give high values; B-score at 10 µM; P51787; 310,000 compounds, 0.35% hits;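 active means fluorescence ratio B-score, a plate-corrected score, at least three library SD, with initial intensity B-score within 5 SD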
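Doses: Single concentration per compound, DMSO matched to controls | Test system: KCNQ1-transfected CHO-K1 cells | Timing: 90 min dye loading and 20 min compound exposure, both at room temperature | Measured by: Kinetic FluxOR thallium fluorescence, 10-s 1-Hz baseline, 110-s post-stimulus read | Medium: Assay buffer with matched DMSO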
Of the large screens only hits and unclear results are named; the others gave an inactive call. Compounds with a hit are over-represented: about 3.7% of the library has one in this group of screens.

COc1ccc(OCc2cc(C(=O)N(C)C(C)c3ccon3)no2)c(Cl)c1 (centres undefined)	none
CC(NC(=O)c1ccccc1Cl)C(=O)N1CCN(Cc2ccc3c(c2)OCO3)CC1 (centres undefined)	none (no result: KCNQ1 inh, KCNK9 block, Kir21 inh, hERG rescue, KCNQ1 act)
CC1(C)Cc2c(sc(NC(=O)C(=O)N3CCCC3)c2C#N)CO1	none
OCC1(Cc2ccc(F)cc2F)CCCN(Cc2ccc(Cl)cc2)C1 (centres undefined)	Kir21 inh -9.4
COc1ccc(C)cc1N(C(=O)c1cccc(F)c1)c1nc2ccccc2s1	none (no result: KCNQ1 inh, KCNK9 block, Kir21 inh, hERG rescue, KCNQ1 act)
OC[C@H]1O[C@@](CO)(O[C@H]2O[C@H](CO)[C@@H](O)[C@H](O)[C@H]2O)[C@@H](O[C@H]2O[C@H](CO)[C@@H](O)[C@H](O)[C@H]2O)[C@@H]1O	none (no result: KCNQ1 inh, KCNK9 block, Kir21 inh, hERG rescue, KCNQ1 act)
CCOC(=O)c1cc2ccc3ccccc3c2oc1=O	none
Cc1ccccc1CN1[C@@H](C(C)C)COCCS1(=O)=O	none
Cc1nc(N2CCN(Cc3ccccc3)CC2)nc2c1C(=O)CC(c1ccco1)C2 (centres undefined)	Kir21 inh -5.3
O=c1c(Cc2ccc(Cl)cc2)c(O)ccn1Cc1ccccc1	none
Cc1cc(C)n(-c2ccc(C(=O)NCc3ccc(F)cc3)cc2)n1	Kir21 inh -9.9
Cc1cc(SCC(=O)NC(=O)c2cccn2C)nc2ccccc12	none
CCC(C(=O)Nc1cc(Cl)ccc1OC)c1ccccc1 (centres undefined)	KCNK9 block -7.32
Cc1ccc(CC(=O)O/N=C(\N)c2ccncc2)cc1	none
O=C(Cc1cccs1)Nc1cccc(-c2nc3cc4ccccc4cc3[nH]2)c1	KCNQ1 inh 9
Cc1ccc(S(=O)(=O)N2CCC(N3CCN(C)CC3)CC2)cc1Cl	none
CCCN(CC(=O)Nc1ccccc1C)C(=O)c1ccc(N2CCCC2)c([N+](=O)[O-])c1	none
O=C(/C=C\c1cn(-c2ccccc2)nc1-c1ccccc1)Nc1nccs1	KCNK9 block -7.96
Cc1cc(C(=O)CSc2nc3ccc(Cl)cc3[nH]2)c(C)n1C	none
COc1ccc(Cl)cc1NC(=O)NC(C)C	none
N#C/C(=C/c1ccc(N2CCOCC2)o1)C(=O)Nc1ccccc1	KCNK9 block -6.6
O=C(COc1ccccc1)NC(=S)Nc1ccc(Br)cn1	KCNQ1 act 22
CN(C(=O)c1cccc(NC(=O)Cc2cccc(NC(=O)C3CCCN(C(=O)C4CCCC4)C3)c2)c1)C1CC1 (centres undefined)	none (no result: KCNQ1 inh, KCNK9 block, Kir21 inh, hERG rescue, KCNQ1 act)
Cc1cc2c(NC(=O)Nc3ccccc3)cccc2nn1	none
O=C(COC(=O)c1ccc(O)cc1O)Nc1nnc(-c2ccccc2)o1	none
CCOC(=O)COc1ccccc1/C=N\NC(=O)c1cc2c(ccc3ccccc32)o1	KCNQ1 inh 10, KCNK9 block -6.84
O=C1CCCC2=C1C(c1ccc(Cl)cc1)C1C(=O)c3ccccc3C1=N2 (centres undefined)	none
O=C(NCc1ccc(Cl)cc1)c1cc(S(=O)(=O)N2CCCCC2)c[nH]1	none
OC(CNC1CCCCCC1)COc1cccc2ccccc12 (centres undefined)	Kir21 inh -4.9
CCN(Cc1ccccc1)c1ccc(/C=C(\C#N)c2ccccn2)cc1	none
CCCc1ccc(/C=C2\C(=O)c3ccccc3C(O)=C2C(=O)OCC)cc1	KCNQ1 act 8 (no result: KCNK3 block)
Cc1[nH]n(-c2ccccc2)c(=O)c1N=Nc1ccc2c(c1)OCO2	none
N#Cc1ccccc1OCC(=O)NC(=O)NC1CCS(=O)(=O)C1 (centres undefined)	none (no result: KCNQ1 inh, KCNK9 block, Kir21 inh, hERG rescue, KCNQ1 act)
Cc1ccc(Cl)cc1-n1c(SCC(=O)NCCC2=CCCCC2)nc2n[nH]c(C)c2c1=N	KCNK9 block -7.2
Cc1ccc(C(=O)c2no[n+]([O-])c2C(=O)c2ccc(C)cc2)cc1	Kir21 inh -7.89
CC1CCN(c2nc(Cl)nc(Nc3ccc([N+](=O)[O-])cc3)n2)CC1	KCNQ1 inh 8
Fc1ccc(C(CCNCc2cccs2)c2ccco2)cc1 (centres undefined)	Kir21 inh -4.5
COc1cc(/C=C2/C(=O)NN(c3ccccc3)C2=O)cc(Br)c1O	hERG rescue 6.8
CCc1nc(NC(=O)Cc2csc(C)n2)sc1C(=O)OC	none
COc1cccc(C2CNC3(CCCC(C)C3)c3[nH]c4ccccc4c32)c1OC (centres undefined)	Kir21 inh -4.5
COc1cc(C(=O)Nc2cccc(S(=O)(=O)N3CCCC3)c2)cc(OC)c1C	KCNK9 block -7.7
COc1ccc(/C=C2\SC(=O)N(CC(=O)Nc3ccccc3O)C2=O)cc1OC	none
O=C(COC(=O)c1ccc(Br)cc1)NCCN1C(=O)CSC1=O	hERG rescue 7.3
CC(=O)Nc1cccc2ccc(O)cc12	none (no result: KCNQ1 inh, KCNK9 block, Kir21 inh, hERG rescue, KCNQ1 act)
CN1/C(=C\C=N\NC(=O)c2ccccc2Br)C(C)(C)c2ccccc21	KCNQ1 inh 9
O=C(NCCN1CCOCC1)C1(C(F)(F)F)C/C(=C\Cc2ccccc2)CCCO1 (centres undefined)	none
CC(=O)c1cccc(NC(=O)C2C(c3ccccc3)C2(Cl)Cl)c1 (centres undefined)	none
CN(c1ccccc1)c1nc(N)c([N+](=O)[O-])c(Nc2ccccc2F)n1	KCNK9 block -6.9
O=C(Nc1cccc(NC(=O)c2ccc(-c3cccc(Br)c3)o2)c1)c1ccco1	KCNK9 block -12
COc1ccccc1CNC(=O)COC(=O)CSc1ccc(C)c(C)c1	none (no result: KCNQ1 inh, KCNK9 block, Kir21 inh, hERG rescue, KCNQ1 act)
CCn1cc(CCCC(=O)NCc2ccccc2OC)c2ccccc21	none
N#C/C(=C\c1ccc([N+](=O)[O-])o1)c1nc2ccccc2[nH]1	KCNQ1 inh 6 (no result: KCNK3 block)
CC1=C(C(=O)OC(C)C)C(c2ccc(Cl)cc2)n2c(s/c(=C\c3ccc(OCC(=O)O)cc3)c2=O)=N1 (centres undefined)	KCNQ1 inh 7
N=C1S/C(=C\c2ccc(-c3cccc(Cl)c3)o2)C(=O)N1c1nccs1	hERG rescue 25.8
CN(C)CCCNc1ncnc2oc(-c3ccccc3)c(-c3ccccc3)c12	Kir21 inh -4.6
CC(=O)Nc1ccc(C(=O)OCC(=O)Nc2ccccc2F)cc1	none
CC1(C)OC(=O)N(c2ccccc2)C12C=Cc1cc(Br)ccc1O2 (centres undefined)	KCNK9 block -7.22
O=c1c(-c2ccccc2)[n+]([O-])c2ccccc2n1O	hERG rescue 13
CC(OC(=O)c1ccc2c(c1)OCCO2)C(=O)NC1CCCCC1C (centres undefined)	none
CCC1=C(OC(=O)N(CC)CC)N2C(=O)OC(=NCC3CC3)[C@]2(Cc2ccccc2)[C@H]2C1=CC[C@H]1C(=O)N(CC(=O)OC)C(=O)[C@H]12	KCNK9 block -6.8 (no result: KCNK3 block)
CCCCC(=O)Nc1c2c(nn1-c1ccc(C)cc1)CS(=O)(=O)C2	none
Cc1ccc(C)c(OCC(=O)N(Cc2ccccc2)c2c(N)n(Cc3ccccc3)c(=O)[nH]c2=O)c1	none (no result: KCNQ1 inh, KCNK9 block, Kir21 inh, hERG rescue, KCNQ1 act)
Cc1cccc(-c2c3c(nc4c2c(=O)n(C)c(=O)n4C)-c2ccccc2C3O)c1 (centres undefined)	none
CCOC(=O)Cc1csc(NC(=S)NC(=O)c2ccc(Cl)cc2)n1	hERG rescue 7.3, KCNQ1 act 17
